From PubChem BioAssay
PostGolgi ctrl: inhibits growth of the yeast control strain; hit rate 5% among 98,000; inhibition, % at 10 µM; efflux-deficient yeast background strain, growth absorbance A615, 16 h
tolC growth inh: E. coli tolC mutant growth inhibition | E. coli BW25113 tolC mutant growth, OD615 | growth inhibition, % at 10 µM (by protocol) | hit rate 2.2% among 65,000;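 active means growth inhibition at or above a cutoff equal to the mean over every tested compound plus 3 SD, cut at about 60% in these data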;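 further: growth measured after 20 h incubation at 37 °C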
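Test system: tolC-deleted E. coli BW25113; medium: LB with kanamycin 50 µg/mL; compound: single-point testing at 10 µM; incubation: 20 h compound exposure of bacteria at 37 °C; signal: OD at 615 nm; evaluation: growth inhibition in percent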
E coli WT exp: growth inhibitors of E. coli BW25113 wild type | OD600 absorbance | growth inhibition, % at 100 µM | hit rate 0.15% among 98,000 | AID 710;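 active means growth inhibition above about 50% at one test dose, limit read from the data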;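 further: growth measured after 20 h incubation at 37 °C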
PostGolgi yeast: growth inhibition of a yeast mutant, post-Golgi transport screen | inhibition, % at 10 µM | post-Golgi transport phenotypic cell assay | hit rate 0.9% among 98,000;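 further: yeast cells grown in 1536-well plates; yeast grown about 18 h at 30C before absorbance read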
PLAP activator: human PLAP activation. P05187. purified PLAP enzyme, luminescent substrate read-out; hits give high values. activation fold at 20 µM. hit rate 1.2% among 96,000; in the data active means activation fold above about 2
HePTP inhibitor: inhibitors of human HePTP phosphatase | recombinant HePTP phosphatase activity, OD absorbance | AID 521 | hit rate 0.64% among 110,000 | inhibition, % at 20 µM | P35236; in the data active means inhibition above about 50%;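 further: plate controls were vehicle for no effect and reference inhibitor for full effect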
Target sequence (P35236 whole entry, looked up): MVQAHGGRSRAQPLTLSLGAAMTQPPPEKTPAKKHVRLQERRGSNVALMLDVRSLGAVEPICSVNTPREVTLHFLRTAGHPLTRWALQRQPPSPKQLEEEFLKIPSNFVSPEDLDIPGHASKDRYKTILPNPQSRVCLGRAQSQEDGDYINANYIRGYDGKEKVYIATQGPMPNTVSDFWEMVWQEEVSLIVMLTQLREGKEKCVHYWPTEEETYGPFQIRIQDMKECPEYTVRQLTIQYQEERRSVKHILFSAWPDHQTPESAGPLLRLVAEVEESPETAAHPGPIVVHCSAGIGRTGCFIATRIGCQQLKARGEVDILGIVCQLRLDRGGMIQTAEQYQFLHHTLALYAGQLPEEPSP
An asterisk follows results filed as active; / = no result given. Most compounds without a hit are left out; they make up all but 5.5% or so of the library. Unless noted, no stated cut-off is given here; in the data, active means inhibition above about 30%; inactive means the rest.

SMILES	PostGolgi ctrl	tolC growth inh	E coli WT exp	PostGolgi yeast	PLAP activator	HePTP inhibitor
CC(C)[C@H](Nc1nc(-c2ccccc2)nc2c1oc1ccccc12)C(=O)O	5	/	3	15	1.1	/
COc1ccc(C2NC(=O)c3n[nH]c(C)c32)c(OC)c1 (stereo not given)	12	-6	-1	-20	1.7	6
COc1cc(/C=C2/SC(=S)N(c3ccccc3)C2=O)ccc1OC(=O)c1ccc([N+](=O)[O-])cc1	/	/	/	/	/	0
Cc1cc(C(=O)N/N=C/c2cccc([N+](=O)[O-])c2)c(C)o1	11	/	-9	-6	0.8	/
CCCOc1cccc(-c2cc(-c3n[nH]c(=S)n3CC)c3ccccc3n2)c1	17	/	3	-14	1.4	/
COc1ccc(C2CC(c3ccccc3)=NN2C(=O)c2cccs2)cc1 (stereo not given)	67*	/	1	-16	1.2	/
O=c1[nH]c(-c2ccc(-c3ccc([N+](=O)[O-])cc3)o2)nc2sc3c(c12)CCCC3	/	/	/	/	/	8
Cc1ccc(CSc2nnc(-c3ccc4c(c3)OCO4)o2)cc1	7	/	-10	-3	0.8	/
COc1ccc(NC(=O)/C(Cl)=C(/Cl)S(=O)(=O)Cc2ccc(C)cc2)cn1	84*	/	1	97*	0.8	/
COc1ccccc1CO/N=C/NC(=O)c1c(OC)ccnc1Oc1ccc(F)cc1	51*	/	-11	-29	1.3	/
Cc1cc(Cl)ccc1Oc1cccc(C(=O)/C(C#N)=C/N(C)C)c1	65*	/	0	5	1.3	/
CCc1sc(C(=O)Nc2cc(Cl)ccc2N2CCCCC2)cc1C	41*	/	-22	64*	0.8	/
CC(=O)Nc1nc2n(n1)C(c1ccc(F)cc1)C=C(c1ccccc1)N2 (stereo not given)	7	18	-2	5	1.1	-5
Cc1ccc(S(=O)(=O)N2CCN(Cc3c[nH]c4ccccc34)CC2)cc1	/	/	/	/	/	-9
Clc1ccccc1CSc1nnc(-c2ccccn2)n1Cc1ccco1	13	91*	-6	0	1.2	-4
CC1CCCN(CCOCCOc2ccc(Cl)cc2Br)C1 (stereo not given)	22	/	28	103*	1.5	/
Cc1nc(N2CCN(c3ccccc3)CC2)nc2c1C(=O)CC(c1ccccc1)C2 (stereo not given)	-7	6	-14	27	1	6
Clc1ccc(OCc2nc(-c3ccccn3)no2)c(Br)c1	31*	14	1	-1	0.9	1
COC(=O)CN(c1ccc(C)cc1)S(=O)(=O)c1ccc(SC)cc1	/	/	/	/	/	-3
Cc1[nH]nc(-c2ccc(O)cc2O)c1Oc1ccccc1	21	4	15	-1	1.7	0
Cc1cccc(OCCCCc2c(C)n[nH]c2C)c1	18	100*	15	3	1.6	-1
Oc1c(Br)cc(Br)cc1/C=N/c1nc2c(s1)CCCC2	9	/	67*	0	/	/
CCCn1c(Cc2ccccc2)nnc1SCC(=O)N1CCOCC1	30*	/	6	6	0.8	/
Cc1ccccc1Cc1c(C)nc2c(C(=O)NCc3ccco3)cnn2c1C	42*	31	-4	-14	1.3	-2
CCc1ccccc1N1CSC2=C(C#N)C(c3ccccc3F)CC(=O)N2C1 (stereo not given)	34*	9	2	0	1.3	8
SMILES	PostGolgi ctrl	tolC growth inh	E coli WT exp	PostGolgi yeast	PLAP activator	HePTP inhibitor
O=C(O)CN1C(=O)/C(=N/N2C(=O)CSC2=S)c2ccccc21	/	/	/	/	/	63*
COC(=O)CSc1nc2ccccc2nc1SCC(=O)OC	4	7	-8	0	1	1
Cc1cc(C)n2nc(-c3sccc3-n3c(C)ccc3C)cc2n1	22	/	-12	3	1.1	/
COc1ccc(C2=NCC(CSc3nnc(-c4ccc5c(c4)OCO5)o3)S2)cc1 (stereo not given)	37*	21	-14	6	1.5	10
CCN(CC)c1ccc(/C=C2/C(=O)N(c3ccc([N+](=O)[O-])cc3)N=C2N2CCOCC2)cc1	34*	/	-10	-2	0.8	/
C=CCn1c(=O)c2c3c(sc2n2c(Nc4ccc(OC)cc4)nnc12)CCCC3	33*	15	-9	5	1.1	3
CCOC(=O)C1CCCN(C(=O)Cn2cccc2C(=O)c2ccccc2)C1 (stereo not given)	31*	-4	0	6	1.1	10
Cc1onc(-c2ccccc2)c1C(=O)Nc1ccc([N+](=O)[O-])cc1Br	/	/	/	/	/	104*
COc1ccccc1N(CC(=O)Nc1ccc(Br)cc1)S(=O)(=O)c1ccccc1	/	/	/	/	/	-4
Cn1c(N)c(C(=O)NCc2ccccc2)sc1=S	25	-3	11	-28	0.9	-5
